In ChEMBL document CHEMBL4017499, “The Discovery of Novel Antimalarial Aminoxadiazoles as a Promising Nonendoperoxide Scaffold” (J Med Chem, 2017):
In brackets after ≈: the same amount, converted by molar mass. Values belong to the compound of their own block, whether it stands above or below them. Activity calls are given as the source filed them. No cut-off for these calls is given here.

What was measured:
Plasmodium falciparum [1] = assay: Antiplasmodial activity against Plasmodium falciparum 3D7A infected in red blood cells preincubated for 24 hrs followed by [3H]-hypoxanthine addition measured after 24 hrs by scintillation counting; assay type: functional, cell-based
In short: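 Whole-cell growth assay on sensitive P. falciparum strain 3D7A by [3H]hypoxanthine incorporation; two or three independent biological replicates per value.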

Liver = assay: Intrinsic clearance in human liver microsomes at 0.5 uM up to 45 mins in presence of NADPH by HPLC-MS/MS analysis; assay type: ADME, microsome; settings: 0.75 h
[2] = Solubility of the compound in fasted state stimulated intestinal fluid at pH 6.5 by HPLC analysis; assay type: physicochemical; settings: fasted state simulated intestinal fluid
In short: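 Solubility measured in fasted state simulated intestinal fluid, pH 6.5.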

Plasmodium falciparum [3] = assay: Antimalarial activity against Plasmodium falciparum 3D7 0087/N9 infected in SCID mouse assessed as reduction in parasitemia at 67 mg/kg, po administered 3 days post infection dosed once a day for four consecutive days measured 7 days post dose; assay type: functional, organism-based
In short: (§1)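 SCID mice engrafted with human parasite P. falciparum Pf 3D70087/N9; oral dosing started 3 days after infection, once daily for four consecutive days; parasitemia compared with untreated controls.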

Plasma [4] = assay: Drug level in Swiss CD1 mouse plasma treated with 5-([3,4'-Bipyridin]-2'-yl)-N-(4-(pyrrolidin-1-ylmethyl)phenyl)-1,3,4-oxadiazol-2-amine at 500 mg/kg, po by HPLC analysis; assay type: ADME, organism-based; settings: in vivo
In short: (§2)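 Mice given high oral doses (250/300 and 500 mg/kg); plasma analysed by HPLC for parent compound and breakdown products, expressed as percentage levels.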

Mus musculus = assay: (§3) Clearance in CD1 mouse at 1 mg/kg, iv measured up to 24 hrs post dose by LC-MS/MS analysis; assay type: ADME, organism-based; settings: mouse, in vivo, 24 h
In short: (§4)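 Pharmacokinetics in mouse after a single intravenous dose of 1 mg/kg.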

Plasmodium falciparum [5] = assay: Antimalarial activity against Plasmodium falciparum 3D7 0087/N9 infected in po dosed SCID mouse assessed as reduction in parasitemia administered 3 days post infection dosed once a day for four consecutive days measured after 7 days; assay type: functional; settings: 3D7 0087/N9, po; in short: as §1
Plasma [6] = assay: Drug metabolism in Swiss CD1 mouse assessed as 2-(3-(Pyridin-3-yl)-5-(trifluoromethyl)benzoyl)-N-(4-(pyrrolidin-1-ylmethyl)phenyl)hydrazinecarboxamide in plasma at 300 to 500 mg/kg, po by HPLC analysis; assay type: ADME, organism-based; settings: in vivo; in short: as §2
[7] = Chemical stability in SGF media at pH 1.6 after 14 hrs; assay type: physicochemical; settings: simulated gi fluid, pH 1.6, 14 h
In short: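 Stability in simulated gastric fluid at pH 1.6, held at 37 °C for up to 24 h; checked for degradation products.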

Plasmodium falciparum [8] = assay: Antimalarial activity against Plasmodium falciparum 3D7 0087/N9 infected in po dosed mouse assessed as average daily exposure in whole blood required to reduce parasitemia administered 3 days post infection dosed once a day for four consecutive days measured 7 days post dose; assay type: functional, organism-based
[9] = Lipophilicity, log D of compound at pH 7.4 by chromatographic method; assay type: physicochemical; settings: buffer
[10] = Oral bioavailability in CD1 mouse at 10 mg/kg measured up to 24 hrs post dose by LC-MS/MS analysis; assay type: ADME, organism-based; settings: in vivo
In short: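 Oral bioavailability in mouse after a single oral dose of 10 mg/kg.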

[11] = Half life in CD1 mouse at 1 mg/kg, iv measured up to 24 hrs post dose by LC-MS/MS analysis; assay type: ADME, organism-based; settings: in vivo; in short: as §4
Plasmodium falciparum [12] = assay: Ratio of IC50 for chloroquine/pyrimethamine-resistant Plasmodium falciparum Tm90C2A infected in red blood cells to IC50 for wild type Plasmodium falciparum 3D7A infected in red blood cells; assay type: functional
Plasmodium falciparum [13] = assay: Ratio of IC50 for chloroquine/atovaquone/cycloguanil-resistant Plasmodium falciparum FCR3 infected in red blood cells to IC50 for wild type Plasmodium falciparum 3D7A infected in red blood cells; assay type: functional
[14] = as §3; assay type: ADME, organism-based; settings: CD1, mouse, in vivo; in short: as §4
[15] = Volume of distribution at steady state in CD1 mouse at 1 mg/kg, iv measured up to 24 hrs post dose by LC-MS/MS analysis; assay type: ADME, organism-based; settings: in vivo, read-out: Vdss; in short: as §4
[16] = Ratio of IC50 for chloroquine/pyrimethamine-resistant Plasmodium falciparum Dd2 infected in red blood cells to IC50 for wild type Plasmodium falciparum 3D7A infected in red blood cells; assay type: functional
Plasmodium falciparum [17] = assay: Ratio of IC50 for pyrimethamine-resistant Plasmodium falciparum TC08 infected in red blood cells to IC50 for wild type Plasmodium falciparum 3D7A infected in red blood cells; assay type: functional
[18] = Ratio of IC50 for Plasmodium falciparum HB3 infected in red blood cells to IC50 for wild type Plasmodium falciparum 3D7A infected in red blood cells; assay type: functional
Plasmodium falciparum [19] = assay: Ratio of IC50 for chloroquine/pyrimethamine-resistant Plasmodium falciparum V1/S infected in red blood cells to IC50 for wild type Plasmodium falciparum 3D7A infected in red blood cells; assay type: functional
Plasmodium falciparum [20] = assay: Ratio of IC50 for chloroquine-resistant Plasmodium falciparum T9/94 infected in red blood cells to IC50 for wild type Plasmodium falciparum 3D7A infected in red blood cells; assay type: functional
Plasmodium falciparum [21] = assay: Ratio of IC50 for chloroquine/pyrimethamine/atovaquone-resistant Plasmodium falciparum Tm90C2B infected in red blood cells to IC50 for wild type Plasmodium falciparum 3D7A infected in red blood cells; assay type: functional
Plasma [22] = assay: Drug level in Swiss CD1 mouse plasma treated with 5-(3-(Pyridin-3-yl)-5-(trifluoromethyl)phenyl)-N-(4-(pyrrolidin-1-ylmethyl)phenyl)-1,3,4-oxadiazol-2-amine at 500 mg/kg, po by HPLC analysis; assay type: ADME, organism-based; settings: in vivo; in short: as §2

SMILES: CN1CCc2ncc(Nc3nnc(-c4cc(-c5cccnc5)cc(C(F)(F)F)c4)o3)cc2C1
solubility [2]: 68 µg/mL (≈ 150 µM)
IC50 (Plasmodium falciparum [1]): 0.03 µM
Activity (Plasmodium falciparum [3]): inactive

SMILES: O=C(O)c1cc(-c2cccnc2)ccn1
Drug metabolism (Plasma [4]): Metabolite_Detected

SMILES: FC(F)(F)c1cc(-c2cccnc2)cc(-c2nnc(Nc3ccc(CN4CCCC4)cc3)o2)c1
clearance (Mus musculus): 19.5 mL/min/kg
ED90 (Plasmodium falciparum [5]): < 20 mg/kg
IC50 (Plasmodium falciparum [1]): 0.03 µM
Drug metabolism (Plasma [6]): Metabolite_Detected
Stability [7]: Unstable
AUCED90 (Plasmodium falciparum [8]): < 6.1 µg.hr/ml/day
chromatographic logD [9]: 3.3
bioavailability [10]: 89%
half-life [11]: 1.4 h

SMILES: CN1CCc2ccc(Nc3nnc(-c4cc(-c5cccnc5)cc(C(F)(F)F)c4)o3)cc2C1
Ratio IC50 (Plasmodium falciparum [12]): 1
Ratio IC50 (Plasmodium falciparum [13]): 1
clearance [14]: 42 to 43 mL/min/kg
Vd [15]: 3.5 L/kg
solubility [2]: 1.2 µg/mL (≈ 2.66 µM)
ED90 (Plasmodium falciparum [5]): 9.3 mg/kg
IC50 (Plasmodium falciparum [1]): 0.02 µM
Ratio IC50 [16]: 1
Ratio IC50 (Plasmodium falciparum [17]): 1
AUCED90 (Plasmodium falciparum [8]): 2.2 µg.hr/ml/day
Ratio IC50 [18]: 1
Ratio IC50 (Plasmodium falciparum [19]): 1
Ratio IC50 (Plasmodium falciparum [20]): 1
intrinsic clearance (Liver): 0.9 mL/min/g
bioavailability [10]: 90%
Ratio IC50 (Plasmodium falciparum [21]): 1

SMILES: CN(C)Cc1ccc(Nc2nnc(-c3cc(-c4cccnc4)cc(C(F)(F)F)c3)o2)cn1
IC50 (Plasmodium falciparum [1]): 0.09 µM
chromatographic logD [9]: 2.9

SMILES: O=C(NNC(=O)c1cc(-c2cccnc2)cc(C(F)(F)F)c1)Nc1ccc(CN2CCCC2)cc1
Drug metabolism (Plasma [22]): Metabolite_Detected

Continued, in another order:

IC50 (Plasmodium falciparum [1]): 0.07 µM
intrinsic clearance (Liver): 5.1 mL/min/g
SMILES: CN1Cc2ccc(Nc3nnc(-c4cccc(-c5cccnc5)c4)o3)cc2C1

IC50 (Plasmodium falciparum [1]): 0.48 µM
intrinsic clearance (Liver): 2.2 mL/min/g
SMILES: CN1CCc2ccc(Nc3nnc(-c4ccc(F)c(-c5cccnc5)c4)o3)cc2C1

IC50 (Plasmodium falciparum [1]): 0.07 µM
SMILES: CN1CCc2ccc(Nc3nnc(-c4ccnc(-c5cccnc5)c4)o3)cc2C1

IC50 (Plasmodium falciparum [1]): 0.66 µM
intrinsic clearance (Liver): 9.3 mL/min/g
SMILES: CN1CCCc2ccc(Nc3nnc(-c4cccc(-c5cccnc5)c4)o3)cc2C1

IC50 (Plasmodium falciparum [1]): 0.13 µM
SMILES: CN1CCc2ccc(Nc3nnc(-c4cccc(-c5cccnc5)c4)o3)nc2C1

IC50 (Plasmodium falciparum [1]): 1.7 µM
intrinsic clearance (Liver): 1.8 mL/min/g
SMILES: c1ccc(Nc2nnc(-c3cccc(-c4cccnc4)c3)o2)cc1

IC50 (Plasmodium falciparum [1]): 0.02 µM
SMILES: CN1CCc2ncc(Nc3nnc(-c4cccc(-c5cccnc5)c4)o3)cc2C1

solubility [2]: 390 µg/mL (≈ 1010 µM)
IC50 (Plasmodium falciparum [1]): 0.2 µM
intrinsic clearance (Liver): < 0.5 mL/min/g
SMILES: CN1CCc2ccc(Nc3nnc(-c4cc(-c5cccnc5)ccn4)o3)cc2C1
ED90 (Plasmodium falciparum [5]): 33.8 mg/kg
AUCED90 (Plasmodium falciparum [8]): 1.4 µg.hr/ml/day
